Bioassay records as filed in PubChem.
In the library only some 2.5% were active in any assay of this set; here they are far more common.
SENP8 block-1: SENP8 (human) protease inhibition; Q96LD8; recombinant SENP8, Nedd8 substrate fluorescence; inhibition, % at 20 µM; hit rate 0.64% among 360,000; in the data active = inhibition mostly above about 40%, no sharp cut-off; inactive = mostly below about 27%
SENP6 block: SENP6 protease inhibition; inhibition, % at 10 µM; hit rate 1.8% among 330,000; Recombinant SENP6 catalytic domain, aminoluciferin luminescence;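 active = inhibition above about 50% at the single tested dose, limit read from the data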;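 note: plate controls were DMSO wells with enzyme for no effect and DMSO wells lacking enzyme for full effect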
Target sequence (Q9GZR1 628-1112 limits assumed): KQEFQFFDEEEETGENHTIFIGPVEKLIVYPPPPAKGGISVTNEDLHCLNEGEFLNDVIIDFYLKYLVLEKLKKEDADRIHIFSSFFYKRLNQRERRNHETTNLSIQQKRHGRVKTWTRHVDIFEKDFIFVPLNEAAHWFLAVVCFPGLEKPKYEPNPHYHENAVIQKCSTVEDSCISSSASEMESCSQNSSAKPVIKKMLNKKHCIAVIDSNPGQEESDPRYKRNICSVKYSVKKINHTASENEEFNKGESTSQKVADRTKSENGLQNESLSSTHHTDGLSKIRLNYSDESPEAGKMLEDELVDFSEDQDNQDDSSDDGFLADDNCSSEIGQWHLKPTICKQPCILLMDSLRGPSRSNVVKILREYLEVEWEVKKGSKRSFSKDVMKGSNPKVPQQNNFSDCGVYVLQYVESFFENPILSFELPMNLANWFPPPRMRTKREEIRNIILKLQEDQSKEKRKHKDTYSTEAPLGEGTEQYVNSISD
SENP8 block-2: SENP8 protease inhibition. Q96LD8. purified SENP8, Z-RLRGG-aminoluciferin cleavage, luminescence. inhibition, % at 10 µM. hit rate 1.2% among 330,000. AID 2540; in the data active = inhibition above about 50%
SENP7 block: SENP7 protease inhibition; Q9BQF6; recombinant SENP7, Z-RLRGG-aminoluciferin luminescence, 40 min; inhibition, % at 5 µM; hit rate 1.5% among 330,000; AID 434973;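 active = inhibition above about 50% at the single test dose, limit read from the data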;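 note: plate controls were DMSO with enzyme for no effect and no enzyme buffer wells for full effect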
SENP1 FRET inh: inhibitors of human SENP1 SUMO protease catalytic domain | Q9P0U3 | recombinant SENP1 catalytic domain, CyPet-SUMO1-YPet FRET cleavage | inhibition, % at 10 µM | hit rate 0.21% among 360,000 | AID 624204;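 active = inhibition at least 30% at 10 µM, raw YFP signal under a set limit, fluorescence ratio 0.5 to 1.5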;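 note: 0% = enzyme with DMSO and 100% = no enzyme wells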
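Material – human SENP1 catalytic domain · Input – SENP1 enzyme, 20 pM final · Compound dosing – single concentration of 10 µM compound, 0.5% DMSO final · Timing – enzyme reaction for 50 min at room temperature, dark · Measured by – FRET fluorescence in CFP and YFP emission channels · Control set – no-enzyme wells low, DMSO-plus-enzyme wells high control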
SENP8 confirm: human SENP8 inhibition, confirmed | AID 488912 | inhibition, % at 12.5 µM | hit rate 40% among 6,200 | shares compounds with SENP7 block | Recombinant SENP8, Z-RLRGG-aminoluciferin luminescence, 60 min;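 active = mean inhibition across replicates above about 50%, limit read from the data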
SENP6 confirm: confirmation of human SENP6 protease inhibitors | recombinant SENP6, Z-RLRGG-aminoluciferin luminescence | inhibition, % at 12.5 µM | AID 488915 | shares compounds with SENP7 block | hit rate 58% among 6,200
SENP7 conf: confirmation of human SENP7 protease inhibitors; shares compounds with SENP7 block; recombinant SENP7, Z-RLRGG-aminoluciferin luminescence, 40 min; inhibition, % at 12.5 µM; hit rate 69% among 6,200; AID 488917
Casp3 SENP sel: inhibits human caspase-3 in SENP selectivity test. shares compounds with SENP7 block. purified caspase-3, Z-DEVD-aminoluciferin luminescence, 60 min. inhibition, % at 12.5 µM. hit rate 60% among 6,200;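 active = mean inhibition above about 50%, limit read from the data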;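 note: plate controls were enzyme with DMSO for no effect and wells without caspase-3 for full effect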
Target sequence (P42574 28-227 limits assumed): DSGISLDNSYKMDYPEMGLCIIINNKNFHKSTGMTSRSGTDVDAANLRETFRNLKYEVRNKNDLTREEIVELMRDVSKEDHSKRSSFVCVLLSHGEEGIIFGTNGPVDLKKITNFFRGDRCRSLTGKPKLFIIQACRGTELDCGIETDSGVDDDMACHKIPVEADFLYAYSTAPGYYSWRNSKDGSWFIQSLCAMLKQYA
SENP luc ctr: counter-screen for SENP inhibitors: luminescence interference | inhibition, % at 12.5 µM | AID 488919 | Pre-incubated SENP8/Z-RLRGG-aminoluciferin, luciferase luminescence interference | shares compounds with SENP7 block | hit rate 39% among 6,200;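 active = mean inhibition above about 50% when retested at one dose, limit read from the data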;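 note: plate controls were DMSO wells with completed reaction for no effect and substrate without enzyme for full effect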
The depositor's hits bear a star; / = not tested or not shown.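 Rule for the calls, unless noted: active = mean inhibition above about 50% in the one-dose retest (limit read from the data); inactive = the rest.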

SMILES	SENP8 block-1	SENP6 block	SENP8 block-2	SENP7 block	SENP1 FRET inh	SENP8 confirm	SENP6 confirm	SENP7 conf	Casp3 SENP sel	SENP luc ctr
CS(=O)(=O)c1[nH]nc(-c2cccc(Cl)c2)c1C#N	5.4	31.2	34.4	3.8	-1.8	/	/	/	/	/
O=C(Nc1ccc2c(c1)OCCO2)C(=O)c1c[nH]c2ccccc12	13.4	86.8*	82.1*	99.4*	3.2	78.8*	78.3*	101.2*	86.2*	92.0*
CN(C)/C=N/C(=S)Nc1ccc(Cl)c(Cl)c1	18.4	60.4*	12.9	37.7	1.7	62.5*	61.1*	85.4*	57.9*	8.7
Cc1ccc(CNc2nc3ccccc3n2C)cc1	-13.3	78.4*	59.0*	71.9*	1.3	60.9*	61.5*	90.6*	87.7*	75.1*
CC(=O)Oc1ccc2occ(C(=O)c3ccccc3)c2c1	8.0	31.9	31.6	30.8	-1.3	/	/	/	/	/
O=[N+]([O-])c1ccc(Cl)c(S(=O)(=O)Nc2ccc(-c3ccc(N4CCCC4)nn3)cc2)c1	14.7	-12.1	-3.3	-7.5	-1.7	/	/	/	/	/
Nc1nc(SCC(=O)N2CCCC2)[nH]c(=O)c1-c1ccccc1	24.3	-16.6	-2.7	1.5	-0.1	/	/	/	/	/
Cn1cccc1C(=O)Nc1ccc(N2CCOCC2)cc1	16.0	24.4	37.0	62.0*	0.6	58.8*	53.6*	82.3*	84.7*	32.9
O=C1C(Nc2cccc(O)c2)=C(N2CCCCC2)C(=O)c2ccccc21	76.2*	81.1*	63.3*	41.1	-57.4	56.6*	77.0*	44.8	94.5*	-1.0
Cc1ccc2nc(NC(=O)c3ccccn3)sc2c1	-54.6	95.7*	94.9*	95.8*	1.6	58.5*	81.1*	92.6*	84.4*	11.4
Cc1cc(-n2nc3ccccc3n2)c(O)c([N+](=O)[O-])c1	25.7	17.0	-10.4	-2.4	1.8	/	/	/	/	/
COCCCn1c(=O)c2ccccc2n2c(=S)[nH]nc12	10.0	-18.1	-9.8	-7.9	1.3	/	/	/	/	/
Cc1ccc(CSc2ccc(-c3ccco3)nn2)cc1	-0.3	84.1*	-1.3	68.5*	4.5	33.0	77.2*	96.0*	68.7*	29.8
CN(C)c1ccc(C=C2SC(=S)NC2=O)cc1	39.0	/	/	/	-33.8	/	/	/	/	/
Clc1ccsc1-c1csc(-c2cccnc2)n1	-94.5	68.9*	31.7	45.0	1.4	25.8	42.9	82.0*	13.9	12.2
NNC(=O)c1csc(-c2ncc(C(F)(F)F)cc2Cl)n1	-8.7	-7.9	3.4	2.2	0.4	/	/	/	/	/
Clc1ccc2nc3c4ccccc4cnn3c2c1	-355.9	98.7*	94.9*	97.6*	2.1	93.5*	93.9*	101.1*	92.5*	23.6
O=C(CSc1nnc(-c2cccnc2)n1Cc1ccco1)NCc1ccc2c(c1)OCO2	15.0	-7.2	4.1	59.2*	-11.0	-8.6	-6.3	-11.4	-0.9	2.3
CCOC(=O)CN(Cc1ccccc1)C(=O)OC(C)(C)C	/	4.9	-0.8	3.3	/	/	/	/	/	/
O=[N+]([O-])c1ccc(O)c(C=NN2CCCCC2)c1	26.1	/	/	/	3.2	/	/	/	/	/
COc1cc(CC(=O)N2CCN(C(=O)C3CCCO3)CC2)cc(OC)c1OC (stereo unspecified)	2.7	4.5	0.2	11.2	-1.1	/	/	/	/	/
Cn1c(SCC(=O)NC2CCCc3ccccc32)nnc1C1CC1 (stereo unspecified)	8.2	-4.6	-5.5	-5.0	-1.6	/	/	/	/	/
O=C(Nc1cccnc1)c1cc(-c2ccc3c(c2)OCO3)on1	-58.2	76.8*	18.7	95.7*	0.3	26.3	27.6	62.4*	79.0*	31.1
CSCC[C@H](NC(=O)Nc1ccc(S(N)(=O)=O)cc1)C(=O)O	17.8	-13.8	-6.6	1.1	-0.8	/	/	/	/	/
COc1cc(OC)cc(C(=O)Nc2ccc([N+](=O)[O-])cn2)c1	4.9	49.6	25.5	80.6*	-0.6	8.7	10.8	24.1	46.2	12.2
SMILES	SENP8 block-1	SENP6 block	SENP8 block-2	SENP7 block	SENP1 FRET inh	SENP8 confirm	SENP6 confirm	SENP7 conf	Casp3 SENP sel	SENP luc ctr
CC1CCN(CCCNC(=O)c2coc3nc4ccccc4nc23)CC1	-421.5	85.7*	64.2*	41.4	-65.3	75.7*	70.3*	86.3*	88.4*	74.2*
CCC(C)c1ccccc1N1CC(C(=O)NCCCn2nc(C)cc2C)CC1=O (stereo unspecified)	7.5	-4.2	5.5	3.5	-3.6	/	/	/	/	/
Cc1ccnc(NC(=O)/C=C/c2ccccc2Cl)c1	-3.2	95.7*	92.8*	98.2*	-0.4	82.3*	92.0*	90.9*	93.6*	62.7*
O=[N+]([O-])c1cc(-c2n[nH]c(-c3ccccc3)n2)cc([N+](=O)[O-])c1	5.9	-2.3	3.0	11.8	1.2	/	/	/	/	/
CCCCNC(=O)c1cn(C)c2ccc(S(=O)(=O)N3CC(C)CC(C)C3)cc2c1=O (stereo unspecified)	10.8	-2.1	-0.8	7.5	1.9	/	/	/	/	/
O=C(NC1CCCCC1)N1CCN(Cc2nc3ccccc3c(=O)[nH]2)CC1	30.8	59.7*	-4.2	-11.0	1.7	-5.0	-4.9	-6.1	-4.0	-4.3
O=C(COC(=O)c1cccnc1Cl)c1ccccc1	0.6	78.5*	23.5	65.4*	1.5	56.3*	52.7*	87.0*	86.0*	71.1*
Clc1ccccc1Nc1nnc(-c2ccncc2)s1	-398.8	97.8*	96.2*	100.3*	0.4	98.2*	99.0*	101.9*	97.4*	33.7
CCN(C(=O)CO/N=C/c1ccc(OC)cc1OC)c1c(N)n(Cc2ccccc2)c(=O)[nH]c1=O	-0.6	-0.1	9.9	2.7	-4.6	/	/	/	/	/
COc1ccc(OC)c(NC(=O)CC2C(=O)NCCN2C(=O)c2ccccc2)c1 (stereo unspecified)	12.6	-16.0	4.0	4.2	3.0	/	/	/	/	/
Cc1c(N2C(=O)CSC2c2ccco2)c(=O)n(-c2ccccc2)n1C (stereo unspecified)	24.8	-20.5	1.4	0.9	1.4	/	/	/	/	/
CCOc1ccc(CN(CC)C(=O)c2ccc3c(c2)[nH]c(=O)c(=O)n3CC)cc1OC	-13.9	-17.1	-5.6	2.8	-6.4	/	/	/	/	/
